Bioassay records deposited in PubChem BioAssay by several laboratories.
MC4R antagonist – antagonists of human melanocortin 4 receptor (MC4R); 0.48% of 360,000 active; MC4R-expressing cells, MTII-stimulated cAMP, LANCE TR-FRET; P32245; inhibition, % at 6.5 µM;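 active = inhibition above its plate's cutoff, the mean of tested wells on that plate plus 3 SD, cut at about 29% in these data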;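 also: 0% = Melanotan II alone and 100% = Melanotan II plus saturating MCL0020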
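Assay system: human MC4R-expressing U2OS cells; reagent: Melanotan II stimulation of cells; dosing: 6.5 µM single dose; timing: compound 30 min, challenge 1 h, detection 1 h; signal: TR-FRET cAMP assay; replicates: one well per compound, no replicates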
Beta2AR agonist – human beta-2 adrenergic receptor agonism by FAP | Am2.2-beta2AR cells, FAP receptor internalization, flow cytometry | response, % (concentration not given with the values) | 0.43% of 340,000 active;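 active = response above a set limit, near 3 SD of response in nonfluorescent compounds, cut at about 42% in these data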
Target sequence (P07550 whole entry, looked up): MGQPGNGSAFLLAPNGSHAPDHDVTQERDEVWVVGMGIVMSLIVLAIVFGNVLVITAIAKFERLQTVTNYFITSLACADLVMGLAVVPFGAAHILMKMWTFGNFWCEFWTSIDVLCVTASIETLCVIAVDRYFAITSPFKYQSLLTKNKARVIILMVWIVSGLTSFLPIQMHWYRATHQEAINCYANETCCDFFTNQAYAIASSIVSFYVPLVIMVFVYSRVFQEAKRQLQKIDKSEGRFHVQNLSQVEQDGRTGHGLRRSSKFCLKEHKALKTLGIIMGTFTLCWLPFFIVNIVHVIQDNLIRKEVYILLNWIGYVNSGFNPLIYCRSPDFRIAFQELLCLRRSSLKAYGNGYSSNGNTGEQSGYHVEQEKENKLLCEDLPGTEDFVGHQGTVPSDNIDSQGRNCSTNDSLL
ABHD5 PLIN5 PPI – blocks binding of human ABHD5 to perilipin-5. Q00G26+Q8WTS1. Split G. princeps luciferase complementation, luminescence, 4 h. inhibition, % at 4 µM. 0.78% of 360,000 active;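 active = inhibition above the mean inhibition across every tested compound plus 3 SD, cut at about 22% in these data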;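 also: 0% = DMSO only wells and the 100% control is not disclosed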
MC4R barr agon – activates human MC4R beta-arrestin recruitment. P32245. U2OS MC4R beta-arrestin complementation, luminescence; percent of melanotan II response, DMSO zero. activation, % at 8.9 µM. 0.98% of 360,000 active. AID 540308;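 active = activation above a per-plate cutoff, the mean activation of sample wells on that plate plus 3 SD, cut at about 8% in these data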
PfG6PD inh – PfG6PD (Plasmodium falciparum) enzyme inhibition. PfGluPho enzyme, NADPH resazurin-diaphorase fluorescence. inhibition, % at 20 µM. 0.78% of 350,000 active;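 active = inhibition reaching at least a set limit at 20 µM in the primary screen, cut at about 59% in these data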;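 also: 0% = DMSO wells with substrate and 100% = DMSO wells lacking glucose-6-phosphate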
U2OS cAMP counter – U2OS forskolin cAMP inhibition counter-screen | shares compounds with MC4R antagonist | parental U2OS, LANCE TR-FRET | inhibition, % at 6.5 µM | 26% of 1,600 active;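 active = mean inhibition over triplicates above the low-control well mean plus 3 SD, set per campaign, cut at about 13% in these data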;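 also: signal is single emission at 671 nm which falls as cellular cAMP rises; 0% = forskolin-stimulated wells and 100% = buffer without forskolin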
MC4R cAMP antag – human MC4R cAMP antagonism confirmation; shares compounds with MC4R antagonist; MC4R-expressing cells, MTII-stimulated cAMP, TR-FRET; inhibition, % at 6.5 µM; 27% of 1,600 active; AID 602195; in the data active = inhibition above about 29%;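 also: 0% = agonist stimulated wells alone and 100% = agonist stimulated wells plus saturating reference antagonist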
An asterisk follows results filed as active; / = no result shown. Hits are enriched below; roughly 3% of the tested compounds scored in any of these assays.

SMILES	MC4R antagonist	Beta2AR agonist	ABHD5 PLIN5 PPI	MC4R barr agon	PfG6PD inh	U2OS cAMP counter	MC4R cAMP antag
c1ccc2c3c(c(CN4CCCC4)cc2c1)COC3	30*	19	-2	0	-15	1	-18
Cc1ccccc1CNC(=O)c1ccc(Cl)c([N+](=O)[O-])c1	31*	-4	-6	-2	12	20*	42*
O=C(Nc1ccc(S(=O)(=O)N2CCOCC2)cc1)c1ccc(Cl)cc1Cl	7	3	3	-1	5	/	/
O=C(NC1CCCCCC1)c1ccc(CS(=O)(=O)Cc2ccccc2F)o1	3	0	2	-3	0	/	/
O=C(c1ccc(Cl)c([N+](=O)[O-])c1)N(Cc1ccccc1)C1CCS(=O)(=O)C1 (configuration not stated)	17	13	1	1	2	/	/
O=C(Nc1cc(Cl)ncn1)c1ccccc1	30*	4	-2	0	-5	17*	38*
Cc1ccc(C(=O)Nc2ccccc2C(=O)O)cc1S(=O)(=O)Nc1ccc(Br)cc1	-2	-4	-2	2	-42	/	/
O=C(CNC(=O)c1ccc(Br)cc1)NCC(=O)OCC(=O)c1ccccc1	42*	24	1	-1	6	14*	10
Cc1cnc(C(=O)OCC(=O)c2ccc(Br)s2)cn1	30*	-7	-3	-1	16	13*	25
Cc1ccc(CN(C(=O)c2ccc(Cl)c([N+](=O)[O-])c2)C2CCS(=O)(=O)C2)o1 (configuration not stated)	37*	11	-1	-4	11	19*	37*
C=C(C)CN(CC)C(=O)CCc1nnc(CCCc2ccccc2)o1	31*	-4	-1	-1	-27	-2	-11
Cc1cc2occ(CC(=O)Nc3nnc(C4CC4)s3)c2cc1C	5	-9	3	-1	-9	/	/
CCCC1=NN2C(=N)/C(=C\c3cc(C)n(-c4cc(C)cc(C)c4)c3C)C(=O)N=C2S1	30*	-15	10	2	-38	-1	-20
CNc1ccc(/C=C2\COc3ccccc3C2=O)cc1[N+](=O)[O-]	-2	4	3	-2	-2	/	/
N#Cc1c(SC(C(=O)O)c2ccccc2)nc2c(c1-c1cccs1)CCCC2 (configuration not stated)	31*	9	-5	-1	-46	18*	27
Cc1ccc2c(c1)S(=O)(=O)c1ccc3ccccc3c1N2	3	0	0	3	13	/	/
CCc1nnc(NC(=O)CCC(=O)NC2CCCC2)s1	1	1	-3	-3	1	/	/
O=[N+]([O-])c1ccc(C=Nc2ccc(Cl)c([N+](=O)[O-])c2)s1	2	26	-14	-5	/	/	/
CSCCC(NC(=O)c1ccccc1Cl)C(=O)Nc1ccc(C)c(S(=O)(=O)N2CCOCC2)c1 (configuration not stated)	29*	12	-3	3	3	8	13
O=C(CN1C(=O)C2CC=CCC2C1=O)NCc1cccs1 (configuration not stated)	31*	4	0	-1	-1	-3	1
COc1ccccc1CCNC(=O)c1cc(-c2ccccn2)nc2ccccc12	2	3	0	1	-6	/	/
CC(=O)N1N=C(c2ccc(C)cc2)CC1c1ccco1 (configuration not stated)	30*	3	2	-1	-14	12	3
COc1ccc(N2CCN(C(=O)Nc3ccccc3Cl)CC2)cc1	37*	4	-1	2	-22	-1	4
CCOC(=O)c1ccc(NC(=O)CSCC(=O)OCC(=O)c2ccccc2)cc1	36*	0	5	2	-19	8	18
COc1cc(OC)cc(C2=Cc3ccccc3C(CC(C)=O)N2c2ccc(C#CC3(N)CCCCC3)cc2)c1 (configuration not stated)	/	/	19	/	/	/	/
SMILES	MC4R antagonist	Beta2AR agonist	ABHD5 PLIN5 PPI	MC4R barr agon	PfG6PD inh	U2OS cAMP counter	MC4R cAMP antag
Cc1cc(-c2ccc(Br)s2)nc(-n2cccc2)n1	41*	4	2	-1	6	10	-8
Cc1ccc(S(=O)(=O)N(CC(=O)Nc2ccccc2C(=O)O)c2ccc(Cl)cc2)cc1	22	5	-8	2	-16	/	/
CCN(CC(=O)Nc1cc(Cl)ccc1C)C(=O)C1COc2ccccc2O1 (configuration not stated)	16	-3	1	4	11	/	/
CCC(=O)N1N=C(c2cccs2)CC1c1ccc(C)cc1 (configuration not stated)	1	-5	10	0	3	/	/
O=C(COc1cccc(Cl)c1Cl)Nc1ccc2c(c1)CCC2	8	-21	0	5	10	/	/
CC(Oc1cc2oc(=O)c3c(c2cc1Cl)CCCC3)C(=O)NCCN1CCOCC1 (configuration not stated)	24	-16	1	-2	-6	/	/
CCc1cc2ccc(OC)cc2nc1SCC(=O)N1CCN(C(=O)c2ccco2)CC1	34*	-5	6	-1	9	2	18
CC1(C)OC(=O)C(=Cc2ccc(-c3ccc(S(N)(=O)=O)cc3)o2)C(=O)O1	39*	2	22	-1	49	11	19
O=C(NC1CCCC1)C(c1ccccn1)N(Cc1ccc(F)cc1)C(=O)c1csnn1 (configuration not stated)	6	0	3	0	15	/	/
Cc1noc(C)c1CN1C(=O)c2cccc([N+](=O)[O-])c2C1=O	30*	7	-2	0	-15	1	-10
COc1ccc(/C=C2\SC(c3ccc(C)cc3)=NC2=O)cc1OC	3	-13	-13	-1	56	/	/
NCCNC(=O)c1c(NC(=O)c2ccccc2)sc2c1CCCC2	7	4	4	3	15	/	/
CN(Cc1ccccc1)C(=C(Cl)Cl)/C(=C1/NCCN1C)[N+](=O)[O-]	39*	-2	3	-1	-12	2	3
O=C(c1cnc(Cl)c(Cl)c1)N1CCN(S(=O)(=O)c2ccc3ccccc3c2)CC1	36*	18	-6	-4	5	17*	54*
COc1ccc(N2CCN(C(CNC(=O)C(=O)NCc3ccc4c(c3)OCO4)c3ccco3)CC2)cc1 (configuration not stated)	29*	-4	4	3	19	4	-4
CCN1CCN(c2ncnc3c2sc2nc(N4CCOCC4)c4c(c23)CCC4)CC1	5	-1	-3	-2	-13	/	/
